{"source": "ChEMBL document CHEMBL1806383", "about": "“Optimisation of pharmacokinetic properties to afford an orally bioavailable and selective V1A receptor antagonist” (Bioorg Med Chem Lett, 2011)", "key": {"[1]": {"assay": "Apparent permeability of the compound from apical to basolateral side of human Caco2 cells", "assay_type": "ADME, cell-based", "details": "Caco-2"}, "[2]": {"assay": "Oral bioavailability in Sprague-Dawley rat at 10 mg/kg", "assay_type": "ADME, organism-based", "details": "in vivo", "method_in_brief": "(§1)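 Male Sprague–Dawley rat, oral 10 mg/kg in 0.5% (w/v) gelatin in 5% (w/v) mannitol.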"}, "Rattus norvegicus [3]": {"test_system": "Rattus norvegicus", "assay": "Volume of distribution at steady state in Sprague-Dawley rat at 10 mg/kg, po", "assay_type": "ADME, organism-based", "set-up": "dose 10 mg/kg, route oral", "details": "in vivo", "method_in_brief": "as §1"}, "[4]": {"assay": "Oral bioavailability in Sprague-Dawley rat at 5 mg/kg", "assay_type": "ADME, organism-based", "details": "in vivo", "method_in_brief": "(§2)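 Male Sprague–Dawley rat, oral 5 mg/kg in 0.5% (w/v) gelatin in 5% (w/v) mannitol.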"}, "Rattus norvegicus [5]": {"test_system": "Rattus norvegicus", "assay": "Volume of distribution at steady state in Sprague-Dawley rat at 5 mg/kg, po", "assay_type": "ADME, organism-based", "set-up": "dose 5 mg/kg, route oral", "details": "in vivo", "method_in_brief": "as §2"}, "[6]": {"assay": "Tmax in Sprague-Dawley rat at 1 mg/kg, iv and 5 mg/kg, po", "assay_type": "ADME, organism-based", "details": "in vivo", "method_in_brief": "(§3)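 Male Sprague–Dawley rats; iv 1 mg/kg in 30% DMA in saline and po 5 mg/kg in 0.5% (w/v) gelatin in 5% (w/v) mannitol.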"}, "[7]": {"assay": "Tmax in cynomolgus monkey at 1 mg/kg, iv and 3 mg/kg, po", "assay_type": "ADME, organism-based, Macaca fascicularis", "details": "in vivo", "method_in_brief": "(§4)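 Cynomolgus monkey; iv 1 mg/kg in 30% DMA in saline and po 3 mg/kg in 0.5% (w/v) gelatin in 5% (w/v) mannitol.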"}, "[8]": {"assay": "Cmax in Sprague-Dawley rat at 1 mg/kg, iv and 5 mg/kg, po", "assay_type": "ADME, organism-based", "details": "in vivo", "method_in_brief": "as §3"}, "[9]": {"assay": "Oral bioavailability in cynomolgus monkey at 3 mg/kg", "assay_type": "ADME, organism-based, Macaca fascicularis", "details": "in vivo", "method_in_brief": "as §4"}, "[10]": {"assay": "Cmax in cynomolgus monkey at 1 mg/kg, iv and 3 mg/kg, po", "assay_type": "ADME, organism-based, Macaca fascicularis", "details": "in vivo", "method_in_brief": "as §4"}, "[11]": {"assay": "Volume of distribution at steady state in cynomolgus monkey at 1 mg/kg, iv and 3 mg/kg, po", "assay_type": "ADME, organism-based, Macaca fascicularis", "details": "in vivo, read-out: Vdss", "method_in_brief": "as §4"}, "[12]": {"assay": "Volume of distribution at steady state in Sprague-Dawley rat at 1 mg/kg, iv and 5 mg/kg, po", "assay_type": "ADME, organism-based", "details": "in vivo, read-out: Vdss", "method_in_brief": "as §3"}}, "data": [{"smiles": "O=C(Cc1ccc(Cl)cc1)N[C@H](Cc1ccc(Cl)cc1)C(=O)N[C@H]1C[C@H]2CC[C@@H](C1)N2", "values": [{"measurement": "Papp A→B", "setting": "[1]", "value": "< 10", "unit": "×10⁻⁶ cm/s"}]}, {"smiles": "O=C(Cc1ccc(Cl)cc1)N[C@H](Cc1ccc(Cl)cc1)C(=O)NC1CCCNCC1", "note": "(some centres not stated)", "values": [{"measurement": "Papp A→B", "setting": "[1]", "value": "< 10", "unit": "×10⁻⁶ cm/s"}]}, {"smiles": "O=C(Cc1ccc(Cl)cc1)N[C@H](Cc1ccc(Cl)cc1)C(=O)NC1CCNCC1", "values": [{"measurement": "Papp A→B", "setting": "[1]", "value": "< 10", "unit": "×10⁻⁶ cm/s"}]}, {"smiles": "CN1CCC(NC(=O)[C@@H](Cc2ccc(Cl)cc2)NC(=O)Cc2ccc(Cl)cc2)CC1", "values": [{"measurement": "Papp A→B", "setting": "[1]", "value": "< 10", "unit": "×10⁻⁶ cm/s"}]}, {"smiles": "CN1CCN(CCCNC(=O)[C@@H](Cc2ccc(Cl)cc2)NC(=O)Cc2ccc(Cl)cc2)CC1", "values": [{"measurement": "Papp A→B", "setting": "[1]", "value": "< 10", "unit": "×10⁻⁶ cm/s"}]}, {"smiles": "CN(C)CCCNC(=O)[C@@H](Cc1ccc(Cl)cc1)NC(=O)Cc1ccc(Cl)cc1", "values": [{"measurement": "Papp A→B", "setting": "[1]", "value": "< 10", "unit": "×10⁻⁶ cm/s"}]}, {"smiles": "CN(C)CCCNC(=O)[C@@H](Cc1ccc(Cl)cc1)NC(=O)C1(c2ccc(Cl)cc2)CC1", "values": [{"measurement": "Papp A→B", "setting": "[1]", "value": "< 10", "unit": "×10⁻⁶ cm/s"}]}, {"smiles": "CCCNC(=O)[C@@H](Cc1ccc(Cl)cc1)NC(=O)Cc1ccc(Cl)cc1", "values": [{"measurement": "Papp A→B", "setting": "[1]", "value": "< 10", "unit": "×10⁻⁶ cm/s"}]}, {"smiles": "O=C(Cc1ccc(Cl)cc1)N[C@H](Cc1ccc(Cl)cc1)C(=O)NCCCO", "values": [{"measurement": "bioavailability", "setting": "[2]", "value": 43, "unit": "%"}, {"measurement": "Vdss", "setting": "Rattus norvegicus [3]", "value": 2, "unit": "L/kg"}]}, {"smiles": "CN(C)[C@H]1CC[C@H](NC(=O)[C@@H](Cc2ccc(Cl)cc2)NC(=O)Cc2ccc(Cl)cc2)CC1", "values": [{"measurement": "Papp A→B", "setting": "[1]", "value": "< 10", "unit": "×10⁻⁶ cm/s"}]}, {"smiles": "CN(C)[C@H]1CC[C@H](NC(=O)[C@@H](Cc2ccc(Cl)cc2)NC(=O)C2(c3ccc(Cl)cc3)CC2)CC1", "values": [{"measurement": "bioavailability", "setting": "[4]", "value": 17, "unit": "%"}, {"measurement": "Vdss", "setting": "Rattus norvegicus [5]", "value": 9, "unit": "L/kg"}, {"measurement": "Papp A→B", "setting": "[1]", "value": "< 10", "unit": "×10⁻⁶ cm/s"}]}, {"smiles": "COc1ccc(C[C@@H](NC(=O)C2(c3ccc(Cl)cc3)CC2)C(=O)N[C@H]2CC[C@H](N(C)C)CC2)cc1", "values": [{"measurement": "Papp A→B", "setting": "[1]", "value": "< 10", "unit": "×10⁻⁶ cm/s"}]}, {"smiles": "CN(C)[C@H]1CC[C@H](NC(=O)[C@@H](Cc2ccc(F)cc2)NC(=O)C2(c3ccc(Cl)cc3)CC2)CC1", "values": [{"measurement": "Papp A→B", "setting": "[1]", "value": "< 10", "unit": "×10⁻⁶ cm/s"}]}, {"smiles": "CN(C)[C@H]1CC[C@H](NC(=O)[C@@H](Cc2ccc(Cl)cc2)NC(=O)C2(c3ccc(Cl)cc3)CCC2)CC1", "values": [{"measurement": "Papp A→B", "setting": "[1]", "value": "< 10", "unit": "×10⁻⁶ cm/s"}]}, {"smiles": "CN(C)[C@H]1CC[C@H](NC(=O)[C@@H](Cc2ccc(Cl)cc2)NC(=O)C2(c3ccc(F)cc3)CCCC2)CC1", "values": [{"measurement": "Papp A→B", "setting": "[1]", "value": "< 10", "unit": "×10⁻⁶ cm/s"}]}, {"smiles": "CN(C)[C@H]1CC[C@H](NC(=O)[C@@H](Cc2ccc(Cl)cc2)NC(=O)C2(c3ccc(F)cc3)CC2)CC1", "values": [{"measurement": "Tmax", "setting": "[6]", "value": 5.8, "unit": "h"}, {"measurement": "Tmax", "setting": "[7]", "value": 2.7, "unit": "h"}, {"measurement": "Cmax", "setting": "[8]", "value": 35, "unit": "ng/mL"}, {"measurement": "bioavailability", "setting": "[4]", "value": 30, "unit": "%"}, {"measurement": "bioavailability", "setting": "[9]", "value": 20, "unit": "%"}, {"measurement": "Papp A→B", "setting": "[1]", "value": "< 10", "unit": "×10⁻⁶ cm/s"}, {"measurement": "Cmax", "setting": "[10]", "value": 41, "unit": "ng/mL"}, {"measurement": "Vd", "setting": "[11]", "value": 6.4, "unit": "L/kg"}, {"measurement": "Vd", "setting": "[12]", "value": 11.8, "unit": "L/kg"}]}, {"smiles": "CN(C)[C@H]1CC[C@H](NC(=O)[C@@H](Cc2ccc(Cl)cc2)NC(=O)Cc2ccc(F)cc2)CC1", "values": [{"measurement": "Papp A→B", "setting": "[1]", "value": "< 10", "unit": "×10⁻⁶ cm/s"}]}, {"smiles": "O=C(Cc1ccc(Cl)cc1)N[C@H](Cc1ccc(Cl)cc1)C(=O)N[C@H]1CC[C@@H](O)CC1", "values": [{"measurement": "Papp A→B", "setting": "[1]", "value": "< 10", "unit": "×10⁻⁶ cm/s"}]}, {"smiles": "CC(CCO)NC(=O)[C@@H](Cc1ccc(Cl)cc1)NC(=O)Cc1ccc(Cl)cc1", "note": "(stereo in doubt; 17c)", "values": [{"measurement": "Papp A→B", "setting": "[1]", "value": "< 10", "unit": "×10⁻⁶ cm/s"}]}, {"smiles": "O=C(Cc1ccc(Cl)cc1)N[C@H](Cc1ccc(Cl)cc1)C(=O)NC1CCCC(O)C1", "note": "(stereo in doubt; 17e)", "values": [{"measurement": "Papp A→B", "setting": "[1]", "value": "< 10", "unit": "×10⁻⁶ cm/s"}]}, {"smiles": "O=C(Cc1ccc(Cl)cc1)N[C@H](Cc1ccc(Cl)cc1)C(=O)NC1CCCCC1O", "note": "(stereo in doubt; 17h)", "values": [{"measurement": "Papp A→B", "setting": "[1]", "value": "> 20", "unit": "×10⁻⁶ cm/s"}]}]}
